Entries after “also recorded” stand apart in the source; their conditions may differ.
Key:
KRAS^G12C [1] = biological target: T1, KRAS^G12C (Homo sapiens, UniProt P01116, G12C); test: KRAS^G12C degradation, total KRAS levels by immunoblotting; format: cell-based
KRAS^G12C [2] = biological target: T1, KRAS^G12C; test: KRAS^G12C engagement, band shift of PROTAC-conjugated KRAS on immunoblot; format: cell-based; details: 2.5 μM
Procedure, shortened: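 KRAS was immunoblotted from independent wells harvested the same day. Engagement was the intensity of the higher-molecular-weight, PROTAC-modified band relative to unbound KRAS in DMSO samples. Mean ± SD, two biological replicates.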

pErk = test: Erk signaling; format: cell-based, human; details: for pErk: MIA PaCa-2 and NCI-H23 cells, 6 and 24 h
Procedure, shortened: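 Human KRAS^G12C cancer cells were treated for 24 h over a degrader dose range (NCI-H2030, heterozygous NCI-H23). Separately, MIA PaCa-2 and NCI-H23 received degrader or parent covalent inhibitor for 6 and 24 h, and time courses used 2.5 μM degrader. pErk and total Erk were immunoblotted and quantified against DMSO-treated cells. Lysates came from independent wells harvested the same day. Time-course data: mean ± SD, two biological replicates.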

KRAS^G13D = KRAS^G13D (Homo sapiens, UniProt P01116, G13D); test: KRAS engagement/degradation in HCT 116 cells; format: cell-based; details: HCT 116 cells (heterozygous KRAS^G13D), up to 10 μM
NCI-H2030 cells = test: Cell viability assay; format: cell-based, human; details: homozygous NCI-H2030 cells, MTS, 72 h
NCI-H23 cells = test: Cell viability assay; format: cell-based, human; details: heterozygous NCI-H23 cells, MTS, 72 h
[3] = MIA PaCa-2, NCI-H23 and SW1573 cells, 2.5 μM, 6-72 h time course
[4] = NCI-H2030 cells, 2.5 μM, 24 h time course

C=C(F)C(=O)N1CCN(c2nc(OC[C@@H]3CCCN3CCCOCCC(=O)N[C@H](C(=O)N3C[C@H](O)C[C@H]3C(=O)NCc3ccc(-c4scnc4C)cc3)C(C)(C)C)nc3c2CCN(c2cccc4cccc(Cl)c24)C3)C[C@@H]1CC#N [LC-2]
Dmax (KRAS^G12C [1]; MIA PaCa-2, MIA PaCa-2 cells, KRAS^G12C +/+, 24 h): ~75%
duration of KRAS degradation (KRAS^G12C [1]; [3]): sustained up to 72 h
time to maximal KRAS degradation (KRAS^G12C [1]; [3]): ≤ 24 h
Dmax (KRAS^G12C [1]; NCI-H23, NCI-H23 cells, KRAS^G12C +/−, 24 h): ~90%
KRAS degradation (KRAS^G12C [1]; NCI-H23 cells (heterozygous)): > 50%
KRAS degradation with neddylation inhibition (KRAS^G12C [1]; NCI-H23 cells, 2.5 μM LC-2, 24 h): rescues; also recorded: rescued KRAS degradation
KRAS^G12C level rebound (KRAS^G12C [1]; NCI-H23 cells, 2.5 μM, 72 h time course): began to rebound at 72 h
Dmax (KRAS^G12C [1]; NCI-H358, NCI-H358 cells, KRAS^G12C +/−, 24 h): ~40%
Dmax (KRAS^G12C [1]; NCI-H2030, NCI-H2030 cells, KRAS^G12C +/+, 24 h): ~75%
KRAS^G12C levels with neddylation inhibitor MLN4924 (KRAS^G12C [1]; NCI-H2030 cells, 1 μM MLN4924, 2.5 μM LC-2, 4 h): rescued KRAS^G12C levels
KRAS^G12C levels with proteasome inhibitor epoxomicin (KRAS^G12C [1]; NCI-H2030 cells, 1 μM epoxomicin, 2.5 μM LC-2, 4 h): rescued KRAS^G12C levels
KRAS^G12C degradation (KRAS^G12C [1]; NCI-H2030 cells, 2.5 μM, 4 h): ~65%
persistence of maximal degradation (KRAS^G12C [1]; [4]): persisted up to 24 h; also recorded: maintained up to 24 h
time to maximum degradation (KRAS^G12C [1]; [4]): ≤ 8 h
lowest concentration inducing maximal degradation of endogenous KRAS^G12C (KRAS^G12C [1]; NCI-H2030 cells, 24 h): 2.5 µM
KRAS levels, dose response (KRAS^G12C [1]; NCI-H2030 cells, 24 h, increasing concentrations): degrades KRAS^G12C in a dose-dependent manner
Dmax (KRAS^G12C [1]; SW1573, SW1573 cells, KRAS^G12C +/+, 24 h): ~90%
time to maximal degradation (KRAS^G12C [1]; SW1573 cells, 2.5 μM, 24 h time course): 12 h
time at which KRAS^G12C binding/engagement is seen (KRAS^G12C [2]; NCI-H2030 cells): ≤ 1 h
time at which KRAS engagement is seen (KRAS^G12C [2]; SW1573 cells): ≤ 1 h
pErk (pErk; 2.5 μM): suppressed
pErk signaling, dose response (pErk; NCI-H23 cells, 24 h): dose-dependent decrease
pErk signaling, dose response (pErk; NCI-H2030 cells, 24 h): dose-dependent decrease
pErk levels versus DMSO-treated cells (pErk; SW1573 cells, 2.5 μM, 24 h): significantly lower
total Erk versus DMSO (pErk; SW1573 cells, 2.5 μM, all time points): increased
phosphorylated Erk (pErk; SW1573 cells, 2.5 μM, between 1 and 4 h): inhibited
pErk levels (pErk; SW1573 cells, 2.5 μM, between 8 and 24 h): rebounded
engagement or degradation of KRAS^G13D (KRAS^G13D): No engagement or degradation

C=C(F)C(=O)N1CCN(c2nc(OC[C@@H]3CCCN3C)nc3c2CCN(c2cccc4cccc(Cl)c24)C3)C[C@@H]1CC#N [MRTX849]
cell viability (antiproliferative potency) (NCI-H2030 cells): more antiproliferative
cell viability (antiproliferative potency) (NCI-H23 cells): more antiproliferative
pErk (pErk; 0.10 μM): suppressed

— publication PMC7453568 (ACS Central Science, 2020)
